PglD DTNB: inhibitors of Campylobacter jejuni PglD acetyltransferase; inhibition, % at 12.5 µM; 360,000 compounds, 0.098% hits; purified PglD enzyme, DTNB colorimetric CoA detection; AID 602405; in the data active = inhibition above about 16%, passing the limit was not always enough
Cneo AK release: causes C. neoformans cell lysis. adenylate kinase release luminescence, 4 h; normalised: neutral wells 0, clomiphene wells 100. lysis activity, % at 15 µM. 360,000 compounds, 0.2% hits. AID 651654;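 active = mean lysis activity across replicates of at least 80%, whatever share of replicates individually reach that level; inactive = mean lysis activity below 80%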
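Signal: Adenylate kinase release luminescence | Assay system: Log-phase Cryptococcus neoformans yeast cells | Input: Cells at 5 × 10^6 per mL | Buffer or medium: Fresh YPD growth medium | Compound: Single dose | Schedule: Static 4 h at 37 °C with compound, 1 h detection | Controls: Clomiphene | Read-out: Luminescence rise reflecting yeast cell lysis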
rRNA inh HTS: selective bacterial rRNA inhibition in E. coli; AID 720706; GFP signal change (wild-type ribosome), % (no concentration beside the values); 350,000 compounds, 1.6% hits; E. coli WT GFP vs humanized-ribosome RFP mutants, fluorescence, 24 h; stronger effect = lower value; DMSO median 0, no signal -100;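 active = significant combined selectivity score with lowered wild-type GFP, culture density cut under 30%, mutant RFP and density less affected; inactive = any of these conditions unmet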
RAD54 inh: RAD54 (human) branch migration inhibition. AID 602329. RAD54 Holliday junction branch migration, FAM/BHQ fluorescence. 360,000 compounds, 0.14% hits. inhibition, % at 10.4 µM;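 active = mean normalized replicate activity at least 40 and at least half of replicates scoring 40 or more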;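 also: 0% = median of neutral control wells and 100% = median of positive control wells; inhibitors cause a drop in the FAM fluorescence signal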
RAD52 inh: RAD52 (human) annealing inhibition; P43351; recombinant RAD52 DNA annealing, FRET fluorescence; inhibition, % at 18.7 µM; 360,000 compounds, 0.46% hits; AID 651710;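 active = every replicate showing at least 50% inhibition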
Target sequence (P43351 whole entry, looked up): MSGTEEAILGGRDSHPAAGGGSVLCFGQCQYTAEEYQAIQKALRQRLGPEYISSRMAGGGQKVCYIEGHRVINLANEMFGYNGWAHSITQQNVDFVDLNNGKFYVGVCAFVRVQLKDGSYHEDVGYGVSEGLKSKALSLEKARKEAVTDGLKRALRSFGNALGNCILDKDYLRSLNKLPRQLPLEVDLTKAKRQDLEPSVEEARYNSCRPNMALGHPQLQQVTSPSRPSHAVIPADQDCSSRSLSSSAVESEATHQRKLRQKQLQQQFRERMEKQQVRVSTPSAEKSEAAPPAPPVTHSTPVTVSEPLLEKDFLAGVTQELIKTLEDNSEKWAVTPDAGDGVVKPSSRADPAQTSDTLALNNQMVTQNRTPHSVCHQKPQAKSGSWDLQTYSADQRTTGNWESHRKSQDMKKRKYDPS
Starred values were filed as active, the others as inactive; · = no result given; ! = not active in a repeat. Sampled rows, rich in hits. Any-hit rate of the full collection: about 1.9%.

SMILES	PglD DTNB	Cneo AK release	rRNA inh HTS	RAD54 inh	RAD52 inh
COc1ccccc1NC(=O)C(=O)NCC1COc2ccccc2O1 (configuration not stated)	0	0	-23*	12	-8
O=C(N/N=C/c1cn(Cc2cccc(F)c2)c2ccccc12)c1cc(O)cc(O)c1	5	-3	-24*	-9	-18
O=C(c1ccccn1)C1CCCN(Cc2nc(Cc3cccc(F)c3)no2)C1 (configuration not stated)	6	6	5	-11	5
COc1ccc(NC(=O)Nc2ccc3c(c2)C(=O)N([C@H](C)CO)C[C@H](C)[C@@H](CN(C)S(=O)(=O)c2c(C)noc2C)O3)cc1	·	·	-1	·	·
O=[N+]([O-])c1ccc(N2CCN(c3ccc([N+](=O)[O-])cc3CO)CC2)c(CO)c1	3	0	-7	12	-73
c1ccc(CN2CCN(C(c3ccccc3)c3ccccc3)CC2)cc1	-5	7	-24*	3	-10
C/C(=N/NC(=O)C(O)(c1ccccc1)c1ccccc1)c1ccc([N+](=O)[O-])o1	·	·	-35*	·	-12
C[C@H](CO)N1C[C@H](C)[C@H](CN(C)CC2CCCCC2)Oc2ccc(NC(=O)Nc3ccc4c(c3)OCO4)cc2C1=O	0	83*	3	5	4
CC(=O)c1ccc(OCc2cn(CC(=O)c3ccc(O)cc3)nn2)c(C)c1	2	-2	-31*	3	-19
COc1ccc(-c2[nH]ncc2CN2CCN(c3ccccn3)CC2)c(OC)c1	-3	0	7	1	-18
O=C(C[C@H]1C[C@H]2c3cc(NC(=O)C4CCOCC4)ccc3O[C@H]2[C@H](CO)O1)NC1CCCCC1	19	-6	-1	-2	-3
O=C(Nc1ccccc1)N1CCCCN2[C@H](CO)[C@@H](c3ccc(C#CC4CC4)cc3)[C@@H]2C1	-2	100*	-56	0	-32
CCCNC(=O)[C@H]1[C@H](CO)[C@H]2Cn3c(ccc(-c4ccccc4)c3=O)[C@@H]1N2C(=O)CC	·	·	-1	·	-8
COc1cc2cc(C(=O)NCCc3c[nH]c4ccccc34)c(N)nc2cc1OC	·	·	-31*	·	-123
COc1ccc(-c2nc3ccc(C(=O)NCC(OC)OC)cc3nc2-c2ccc(OC)c(OC)c2)cc1OC	1	4	8	-9	-15
Cc1nc(Nc2ccccc2Cl)sc1C(=O)Nc1ccccc1	-4	-1	-42	-4	-15
C[C@@H]1CN([C@@H](C)CO)C(=O)c2cc(NC(=O)Cc3ccccc3)ccc2O[C@@H](C)CCCCO[C@H]1CN(C)Cc1ccc(C(F)(F)F)cc1	6	2	0	-1	·
C[C@@H]1CN([C@@H](C)CO)C(=O)c2cc(NS(=O)(=O)c3cccs3)ccc2O[C@H]1CN(C)Cc1ccc2c(c1)OCO2	3	-1	1	3	14
Cn1c(SCc2ccccc2)nc(N)c(N=O)c1=O	9	0	-20*	-18	-9
Cc1ccc(NC(=S)/C(=C(\[O-])c2ccc(F)cc2)[n+]2ccccc2)cc1	·	·	-25*	·	-5
COc1ccc2c3c(n(C)c2c1)[C@@H](CO)N(C)CC31CCN(S(C)(=O)=O)CC1	·	·	-2	·	·
Cc1cc(/C=C2\SC(=S)NC2=O)c(C)n1-c1ccc(O)cc1	·	·	-24*	·	-30
O=C(c1ccc(F)cc1)N1C[C@@H]2N[C@H](C1)C2c1ccc(-c2ccc(F)cc2)cc1 (some centres not stated)	·	·	-59	·	50*
O=C(COc1ccccc1Cl)Nc1ccc(C(=O)O)cc1NC(=O)COc1ccccc1Cl	-2	-3	·	-7	-21
C[C@@H]1CN([C@H](C)CO)C(=O)c2cc(NC(=O)Nc3cccc4ccccc34)ccc2O[C@H]1CN(C)C(=O)Nc1ccc(C(F)(F)F)cc1	4	103*	-2	-2	-2
SMILES	PglD DTNB	Cneo AK release	rRNA inh HTS	RAD54 inh	RAD52 inh
Cn1nnc2c[n+](CC(=O)c3ccc4ccccc4c3)cc(Br)c21	6	-1	-6	5	-22
C=CCn1c(SCC(=O)c2ccc(O)c(O)c2)nnc1-c1cccc(C)c1	9	1	-27*	-2	-25
C[C@@H]1CCCCO[C@@H](CN(C)Cc2ccccc2)[C@@H](C)CN([C@@H](C)CO)C(=O)c2cc(NS(=O)(=O)c3ccc(Cl)cc3)ccc2O1	-3	5	-6	2	58*
C[C@H](CO)N1C[C@H](C)[C@@H](CN(C)C(=O)c2ccncc2)OCCCC[C@H](C)Oc2ccc(NC(=O)Cc3ccccc3)cc2C1=O	-1	102*	-2	-18	6
O=c1[nH]c(C2CCN(S(=O)(=O)c3ccccc3)CC2)nc2c1nnn2Cc1ccc2c(c1)OCCO2	4	-1	-1	-10	-9
CC(=O)N1C[C@@H]2C(c3ccc(Br)cc3)[C@H](C1)N2Cc1ccc(F)cc1 (some centres not stated)	·	·	-2	·	·
C=CCNC(=S)N1CCc2c([nH]c3ccccc23)C1C (configuration not stated)	-1	-5	-33*	5	-27
CN1C(=O)c2cc(NC(=O)c3ccc(F)cc3)ccc2OC[C@@H]2O[C@@H](CC(=O)NC3CCC3)CC[C@H]21	-1	5	0	1	15
CCOC(=O)c1c(NC(C)=O)sc2c(OC)c(Br)ccc12	·	2	6	3	-17
Cc1ccc2nc(SCC(=O)c3ccc(O)cc3O)[nH]c2c1	-3	-6	-23*	3	-23
C[C@H]1CN([C@@H](C)CO)C(=O)c2cc(NS(=O)(=O)c3cccs3)ccc2O[C@H]1CN(C)Cc1ccncc1	-2	-6	1	-1	10
CSc1ccccc1OCc1cc(C(=O)N2CCC(c3ccncc3)CC2)no1	1	-7	-41*	4	-20
O=C(CSc1nc2ccccc2s1)Nc1ccc2c(c1)OCO2	·	·	-28*	·	-14
Oc1ccc(C=NNc2nc3ccccc3s2)c(O)c1	7	-15	-55	4	-10
COc1ccc(NC(=O)N2CCCCN3[C@H](CO)[C@@H](c4ccc(C#Cc5ccccc5)cc4)[C@H]3C2)cc1	3	2	·	-1	70*
C/C=C/c1ccc([C@H]2[C@@H](C#N)N(S(=O)(=O)c3cccc(F)c3)[C@H]2CO)cc1	4	91*	-6	10	-97
COc1ccc(CN(C)C[C@H]2Oc3c(NC(=O)NC4CCCCC4)cccc3C(=O)N([C@H](C)CO)C[C@H]2C)cc1	0	0	3	-2	15
Nc1nn(-c2ccccc2)c(N)c1N=Nc1ccccc1F	·	·	-37*	·	-11
NC(=O)COc1ccc(Nc2nnc(-c3ccc(O)cc3)c3ccccc23)cc1	2	1	-25*	18	0
Cc1ccc2nc(NC(=S)NC(=O)c3ccco3)sc2c1	·	·	-15*	·	-28
c1ccc(-c2ccc(C3[C@H]4CNC[C@@H]3N4Cc3cccc(-c4ccncc4)c3)cc2)cc1 (some centres not stated)	·	·	-2	·	59*
COc1ccc(-c2nc3c(C)cc(Br)cn3c2Cc2ccccc2)cc1OC	-4	1	-5	2	-26
c1ccc(N2CCN(c3ncccn3)CC2)cc1	6	6	·	-1	·

Source: PubChem (Broad Institute)
